Assay results taken from ChEMBL document CHEMBL1151472, “In vitro interactions between tacrolimus and azoles against Candida albicans determined by different methods” (2008).

Legend:
Type in all cases: functional
Candida albicans [1] = assay: Antimicrobial activity against azole-susceptible Candida albicans isolate CA8 co-treated with calcineurin signaling inhibitor tacrolimus after 48 hrs by microdilution checkerboard technique; conditions: isolate CA8, 48 h
Outline: (§1)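 Checkerboard microdilution in MOPS-buffered RPMI 1640 (pH 7.0, 2% dextrose) with 2.5 × 10^3 CFU/ml for 48 h at 35°C. Final FK506 was 0.002–0.125 μg/ml. Azole finals were FLC 0.125–128 μg/ml, and ITR and VRC 0.008–8 μg/ml. MIC80 is an 80% OD492 decrease vs drug-free control. Interaction was scored by FICI (synergy ≤0.5, antagonism >4) and by ΔE from triplicates.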

Candida albicans [2] = assay: Antimicrobial activity against azole-resistant Candida albicans isolate CA10 assessed as growth at 0.25 ug/ml cotreated with 0.125 ug/ml calcineurin signaling inhibitor Tacrolimus after 48 hrs by microdilution checkboard technique relative to control; design: scale not given: the % may be the effect or the level left
Outline: (§2)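 Checkerboard microdilution in RPMI 1640 (pH 7.0, 2% dextrose, 0.165 M MOPS). Azole dilutions run along columns and FK506 along rows, at 4× final concentration. Final inoculum 2.5 × 10^3 CFU/ml from Sabouraud-subcultured cells. Incubated 35°C for 48 h; OD read at 492 nm. Background from microorganism-free plates subtracted. Growth % = well OD / drug-free well OD. Triplicate on different days, values averaged.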

Candida albicans [3] = assay: Antimicrobial activity against azole-resistant Candida albicans isolate CA10 assessed as growth at 4 ug/ml cotreated with 0.008 ug/ml calcineurin signaling inhibitor tacrolimus after 48 hrs by microdilution checkerboard technique relative to control; design: scale not given: the % may be the effect or the level left
Outline: (§3)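 CA10 in RPMI 1640 with 2% dextrose and 0.165 M MOPS, pH 7.0. Checkerboard used twofold dilutions, with azole alone in row H and the drug-free growth control in well H1. Final inoculum was 2.5 × 10^3 CFU/ml, incubated 35°C for 48 h, with OD read at 492 nm. Growth % = background-subtracted well OD / drug-free well OD. Run in triplicate on different days.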

Candida albicans [4] = assay: Antimicrobial activity against azole-resistant Candida albicans isolate CA10 assessed as growth at 4 ug/ml after 48 hrs by microdilution checkerboard technique relative to control; outline: as §3
Candida albicans [5] = assay: Antimicrobial activity against azole-resistant Candida albicans isolate CA10 assessed as growth at 32 ug/ml co-treated with 0.031 ug/ml calcineurin signaling inhibitor tacrolimus after 48 hrs by microdilution checkboard technique relative to control; design: scale not given: the % may be the effect or the level left; outline: as §2
Candida albicans [6] = assay: Antimicrobial activity against azole-resistant Candida albicans isolate CA10 assessed as growth at 128 ug/ml co-treated with 0.031 ug/ml calcineurin signaling inhibitor tacrolimus after 48 hrs by microdilution checkboard technique relative to control; design: scale not given: the % may be the effect or the level left; outline: as §2
Candida albicans [7] = assay: Antimicrobial activity against azole-resistant Candida albicans isolate CA10 assessed as growth at 4 ug/ml cotreated with 0.004 ug/ml calcineurin signaling inhibitor tacrolimus after 48 hrs by microdilution checkerboard technique relative to control; design: scale not given: the % may be the effect or the level left; outline: as §3
Candida albicans [8] = assay: Antimicrobial activity against azole-resistant Candida albicans isolate CA10 assessed as growth at 0.125 ug/ml cotreated with 0.063 ug/ml calcineurin signaling inhibitor Tacrolimus after 48 hrs by microdilution checkboard technique relative to control; design: scale not given: the % may be the effect or the level left
Outline: (§4)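 Checkerboard microdilution in MOPS-buffered RPMI 1640 (pH 7.0, 2% dextrose). Final ranges: azole 0.125–128 μg/ml (FLC) or 0.008–8 μg/ml (ITR, VRC), tacrolimus 0.002–0.125 μg/ml; solvent 1% in single-drug wells. Inoculum 2.5 × 10^3 CFU/ml, 35°C, 48 h. Growth % = background-subtracted OD492 of each well / drug-free well. Triplicate on different days.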

Candida albicans [9] = assay: Antimicrobial activity against azole-resistant Candida albicans isolate CA10 assessed as growth at 4 ug/ml cotreated with 0.016 ug/ml calcineurin signaling inhibitor Tacrolimus after 48 hrs by microdilution checkboard technique relative to control; design: scale not given: the % may be the effect or the level left; outline: as §3
Candida albicans [10] = assay: Antimicrobial activity against azole-resistant Candida albicans isolate CA10 assessed as growth at 8 ug/ml cotreated with 0.016 ug/ml calcineurin signaling inhibitor Tacrolimus after 48 hrs by microdilution checkboard technique relative to control; design: scale not given: the % may be the effect or the level left; outline: as §3
Candida albicans [11] = assay: Antimicrobial activity against azole-resistant Candida albicans isolate CA10 assessed as growth at 8 ug/ml co-treated with 0.004 ug/ml calcineurin signaling inhibitor tacrolimus after 48 hrs by microdilution checkboard technique relative to control; design: scale not given: the % may be the effect or the level left; outline: as §3
Candida albicans [12] = assay: Antimicrobial activity against azole-resistant Candida albicans isolate CA10 assessed as growth at 0.25 ug/ml after 48 hrs by microdilution checkerboard technique relative to control; outline: as §2
Candida albicans [13] = assay: Antimicrobial activity against azole-resistant Candida albicans isolate CA10 assessed as growth at 2 ug/ml cotreated with 0.063 ug/ml calcineurin signaling inhibitor tacrolimus after 48 hrs by microdilution checkerboard technique relative to control; design: scale not given: the % may be the effect or the level left; outline: as §4
Candida albicans [14] = assay: Antimicrobial activity against azole-resistant Candida albicans isolate CA10 assessed as growth at 0.016 ug/ml after 48 hrs by microdilution checkerboard technique relative to control; outline: as §4
Candida albicans [15] = assay: Antimicrobial activity against azole-resistant Candida albicans isolate CA10 assessed as growth at 0.125 ug/ml cotreated with 0.125 ug/ml calcineurin signaling inhibitor Tacrolimus after 48 hrs by microdilution checkboard technique relative to control; design: scale not given: the % may be the effect or the level left; outline: as §4
Candida albicans [16] = assay: Antimicrobial activity against azole-resistant Candida albicans isolate CA10 assessed as growth at 0.5 ug/ml after 48 hrs by microdilution checkerboard technique relative to control; outline: as §4
Candida albicans [17] = assay: Antimicrobial activity against azole-resistant Candida albicans isolate CA10 assessed as growth at 0.125 ug/ml cotreated with 0.008 ug/ml calcineurin signaling inhibitor tacrolimus after 48 hrs by microdilution checkerboard technique relative to control; design: scale not given: the % may be the effect or the level left; outline: as §4
Candida albicans [18] = assay: Antimicrobial activity against azole-resistant Candida albicans isolate CA10 assessed as growth at 4 ug/ml cotreated with 0.063 ug/ml calcineurin signaling inhibitor Tacrolimus after 48 hrs by microdilution checkboard technique relative to control; design: scale not given: the % may be the effect or the level left; outline: as §3
Candida albicans [19] = assay: Antimicrobial activity against azole-resistant Candida albicans isolate CA10 assessed as growth at 2 ug/ml cotreated with 0.002 ug/ml calcineurin signaling inhibitor tacrolimus after 48 hrs by microdilution checkerboard technique relative to control; design: scale not given: the % may be the effect or the level left; outline: as §4
Candida albicans [20] = assay: Antimicrobial activity against azole-resistant Candida albicans isolate CA10 assessed as log reduction in colony count at 10 ug/ml co-treated with calcineurin signaling inhibitor tacrolimus after 48 hrs by XTT assay
Outline: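 Same time-kill setup (10^5 CFU/ml start, azole ± 0.016 μg/ml FK506, 35°C). At each time point, aliquots were mixed 1:1 with XTT (0.5 g/liter in Ringer's lactate) plus 10 μM menadione final. Incubation was in the dark for up to 2 h at 35°C, then formazan was read at 492 nm. OD was converted to CFU via a standard curve (Y = 4.2610x + 4.2087). Triplicate.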

Candida albicans [21] = assay: Antimicrobial activity against azole-resistant Candida albicans isolate CA10 assessed as growth at 64 ug/ml co-treated with 0.031 ug/ml calcineurin signaling inhibitor tacrolimus after 48 hrs by microdilution checkboard technique relative to control; design: scale not given: the % may be the effect or the level left; outline: as §2
Candida albicans [22] = assay: Antimicrobial activity against azole-resistant Candida albicans isolate CA10 co-treated with calcineurin signaling inhibitor tacrolimus after 48 hrs by microdilution checkerboard technique; conditions: isolate CA10, 48 h; outline: as §1

SMILES: OC(Cn1cncn1)(Cn1cncn1)c1ccc(F)cc1F [FLUCONAZOLE]
- MIC (Candida albicans [1]): 66 mg/L
- Activity (Candida albicans [2]): 7%
- Activity (Candida albicans [3]): 30%
- Activity (Candida albicans [4]): 53%
- Activity (Candida albicans [5]): 16%
- Activity (Candida albicans [6]): 14%
- Activity (Candida albicans [7]): 46%
- Activity (Candida albicans [8]): 27%
- Activity (Candida albicans [9]): 18%
- Activity (Candida albicans [10]): 19%
- Activity (Candida albicans [11]): 34%
- Activity (Candida albicans [12]): 63%
- Activity (Candida albicans [13]): 13%
- Activity (Candida albicans [14]): 96%
- Activity (Candida albicans [15]): 25%
- Activity (Candida albicans [16]): 53%
- Activity (Candida albicans [17]): 60%
- Activity (Candida albicans [18]): 13%
- Activity (Candida albicans [19]): 48%
- Activity (Candida albicans [20]): 2.37
- Activity (Candida albicans [21]): 13%
- MIC (Candida albicans [22]): 0.25 mg/L
